ChEMBL document CHEMBL1143979, “1-, 3- and 8-substituted-9-deazaxanthines as potent and selective antagonists at the human A2B adenosine receptor” (Bioorg Med Chem, 2008)

Columns and labels:
Adenosine receptor A2a [1] = target: T1, Adenosine receptor A2a (Homo sapiens, UniProt P29274); assay: Displacement of [3H]ZM-241385 from human adenosine A2A receptor expressed in CHO cells at 0.1 uM; assay type: cell-based
Method in brief: (§1)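 Competition binding at cloned human receptors: [3H]DPCPX for A1 and A2B, [3H]ZM241385 for A2A, [3H]NECA for A3. Screening compounds are reported as % radioligand displacement at one concentration. SEM below 10%.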

[2] = target: T2, Adenosine receptor A2b (Homo sapiens) (UniProt P29275); assay: Displacement of [3H]DPCPX from human adenosine A2B receptor expressed in HEK293 cells at 0.1 uM; assay type: cell-based; method in brief: as §1
T2 sequence (whole entry): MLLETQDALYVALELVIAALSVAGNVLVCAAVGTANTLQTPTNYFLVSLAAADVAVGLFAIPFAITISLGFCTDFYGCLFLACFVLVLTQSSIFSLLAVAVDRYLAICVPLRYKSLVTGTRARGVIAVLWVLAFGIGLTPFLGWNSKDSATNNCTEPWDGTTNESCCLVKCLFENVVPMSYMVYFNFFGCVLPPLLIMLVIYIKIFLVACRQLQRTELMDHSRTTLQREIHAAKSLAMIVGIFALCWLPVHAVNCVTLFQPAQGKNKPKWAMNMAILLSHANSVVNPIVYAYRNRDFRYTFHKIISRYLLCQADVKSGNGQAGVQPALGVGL

Adenosine receptor A2a [3] = target: T1, Adenosine receptor A2a; assay: Displacement of [3H]ZM-241385 from human adenosine A2A receptor expressed in CHO cells at 1 uM; assay type: cell-based; method in brief: as §1
Adenosine receptor A2b = target: T3, Adenosine receptor A2b (Homo sapiens, UniProt P29275); assay: Displacement of [3H]DPCPX from human adenosine A2B receptor expressed in HEK293 cells; assay type: cell-based; conditions: read-out: Log Ki (converted)
T3 sequence (P29275 whole entry): T2 sequence (whole entry)

Homo sapiens = organism: Homo sapiens; assay: Selectivity index, ratio for human adenosine A2A receptor to human adenosine A2B receptor
Adenosine receptor A2a [4] = target: T1, Adenosine receptor A2a; assay: Displacement of [3H]ZM-241385 from human adenosine A2A receptor expressed in CHO cells; assay type: cell-based; method in brief: as §1
Adenosine receptor A1 = target: T4, Adenosine receptor A1 (Homo sapiens, UniProt P30542); assay: Displacement of [3H]DPCPX from human adenosine A1 receptor expressed in CHO cells; assay type: cell-based; method in brief: as §1
T4 sequence (P30542 whole entry): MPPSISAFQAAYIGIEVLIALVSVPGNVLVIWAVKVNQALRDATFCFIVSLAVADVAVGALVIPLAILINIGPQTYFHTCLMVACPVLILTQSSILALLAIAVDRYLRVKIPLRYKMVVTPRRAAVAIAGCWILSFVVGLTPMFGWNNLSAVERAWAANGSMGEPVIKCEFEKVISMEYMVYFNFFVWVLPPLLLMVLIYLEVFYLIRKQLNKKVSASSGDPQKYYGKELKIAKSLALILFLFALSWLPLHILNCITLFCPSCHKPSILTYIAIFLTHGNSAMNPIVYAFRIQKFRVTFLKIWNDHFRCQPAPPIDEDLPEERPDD

[5] = target: T5, Adenosine receptor A3 (Homo sapiens) (UniProt P0DMS8); assay: Displacement of [3H]NECA from human adenosine A3 receptor expressed in CHO cells at 1 uM; assay type: cell-based; method in brief: as §1
T5 sequence (whole entry): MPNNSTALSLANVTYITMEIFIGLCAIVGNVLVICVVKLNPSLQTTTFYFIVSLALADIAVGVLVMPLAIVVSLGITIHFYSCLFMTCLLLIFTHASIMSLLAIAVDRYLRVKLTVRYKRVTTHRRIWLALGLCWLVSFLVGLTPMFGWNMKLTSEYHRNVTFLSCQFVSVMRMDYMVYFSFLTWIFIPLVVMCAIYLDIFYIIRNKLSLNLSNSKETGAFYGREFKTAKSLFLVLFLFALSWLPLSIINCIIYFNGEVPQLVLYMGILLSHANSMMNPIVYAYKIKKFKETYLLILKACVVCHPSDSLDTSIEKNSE

[6] = Antagonist activity at adenosine A2B receptor in guinea pig thoracic aorta smooth muscle; assay type: functional, tissue-based, Cavia porcellus
Method in brief: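 Isolated guinea pig thoracic aorta smooth muscle (A2B). Cumulative NECA concentration–response curves were run without and with antagonist. Antagonism is read as a parallel rightward shift with no loss of maximum, and reported as pA2.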

Adenosine receptor A2a [7] = target: T1, Adenosine receptor A2a; assay: Antagonist activity at human adenosine A2A receptor expressed in CHO cells by cAMP assay; assay type: functional, cell-based
Method in brief: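 cAMP assay in CHO cells transfected with human A2A receptor. Cumulative NECA concentration–response curves were run alone and with antagonist, and potency is expressed as pA2.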

Adenosine receptor A2a [8] = target: Adenosine receptor A2a (Rattus norvegicus, UniProt P30543); assay: Antagonist activity at adenosine A2A receptor in Sprague-Dawley rat aorta smooth muscle; assay type: functional, tissue-based; conditions: read-out: pA2 (converted)
Method in brief: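 Isolated aorta from male Sprague–Dawley rats (200–250 g) for A2A receptors. Cumulative NECA agonist concentration–response curves were run without and with antagonist, and antagonist potency is given as pA2.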

[9] = target: T2, Adenosine receptor A2b (Homo sapiens); assay: Antagonist activity at human adenosine A2B receptor expressed in HEK293 cells by cAMP assay; assay type: functional, cell-based
Method in brief: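 cAMP assay in HEK-293 cells with endogenous human A2B receptor expression. NECA cumulative concentration–response curves were run in the absence and presence of antagonist, and the parallel rightward shift gives pA2.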

T1 sequence (P29274 whole entry): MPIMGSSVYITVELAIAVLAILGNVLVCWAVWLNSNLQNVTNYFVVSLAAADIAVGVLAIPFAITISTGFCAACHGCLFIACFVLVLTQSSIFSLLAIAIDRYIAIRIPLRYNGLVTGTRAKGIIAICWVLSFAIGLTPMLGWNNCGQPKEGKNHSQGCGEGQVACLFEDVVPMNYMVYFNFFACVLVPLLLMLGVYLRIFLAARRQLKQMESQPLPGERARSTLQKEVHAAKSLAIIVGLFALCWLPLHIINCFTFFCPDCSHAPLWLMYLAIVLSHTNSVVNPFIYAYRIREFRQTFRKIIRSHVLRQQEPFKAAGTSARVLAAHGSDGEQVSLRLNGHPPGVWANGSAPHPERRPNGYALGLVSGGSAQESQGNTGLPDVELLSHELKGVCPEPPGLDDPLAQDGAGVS
Adenosine receptor A2a (Rattus norvegicus, UniProt P30543), sequence (P30543 whole entry): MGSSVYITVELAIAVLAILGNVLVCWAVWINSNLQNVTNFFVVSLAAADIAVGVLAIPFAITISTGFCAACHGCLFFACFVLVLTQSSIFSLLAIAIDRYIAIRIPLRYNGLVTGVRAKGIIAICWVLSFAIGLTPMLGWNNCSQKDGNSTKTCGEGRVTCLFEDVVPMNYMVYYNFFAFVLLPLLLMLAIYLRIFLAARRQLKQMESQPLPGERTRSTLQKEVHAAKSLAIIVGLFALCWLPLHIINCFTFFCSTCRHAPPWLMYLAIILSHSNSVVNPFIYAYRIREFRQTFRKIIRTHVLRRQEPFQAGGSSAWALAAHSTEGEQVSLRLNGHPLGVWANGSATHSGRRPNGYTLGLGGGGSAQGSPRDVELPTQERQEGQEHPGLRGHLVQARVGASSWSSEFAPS

Row | SMILES | Ki (Adenosine receptor A2b) [nM] | Ratio (Homo sapiens) | Ki (Adenosine receptor A2a [4]) [nM] | also measured
1 | CCCn1c(=O)n(C)c(=O)c2[nH]c(-c3ccc(OC(C)(C)C(=O)N4CCC(c5ccccc5)(c5ccccc5)CC4)cc3)cc21 | – | – | – | Activity (Adenosine receptor A2a [1]): 11%; Activity [2]: 35%
2 | COc1ccc(N2CCN(C(=O)COc3ccc(-c4cc5c([nH]4)c(=O)n(C)c(=O)n5C)c(OC)c3)CC2)cc1 | – | – | – | Activity (Adenosine receptor A2a [1]): 1%; Activity [2]: 30%
3 | CC(Oc1ccc(-c2cc3c([nH]2)c(=O)n(C)c(=O)n3C)cc1)C(=O)N1CCN(c2ccccc2Cl)CC1 (centres undefined) | 70.8 | 10.5 | 741 | –
4 | COCCn1c(=O)c2[nH]c(-c3ccc(OCC(=O)N4CCc5ccccc5C4)cc3)cc2n(CCOC)c1=O | 17 | – | – | Activity (Adenosine receptor A2a [3]): 20%
5 | CCCn1c(=O)n(C)c(=O)c2[nH]c(-c3ccc(OC(C)(C)C(=O)N4CCN(c5ccccc5)CC4)cc3)cc21 | 4.17 | 135 | 562 | –
6 | Cn1c(=O)c2[nH]c(-c3ccc(OC(C)(C)C(=O)N4CCC(c5ccccc5)(c5ccccc5)CC4)cc3)cc2n(C)c1=O | – | – | – | Activity (Adenosine receptor A2a [1]): 8%; Activity [2]: 34%
7 | CCCn1c(=O)n(C)c(=O)c2[nH]c(-c3ccc(OCC(=O)N4CCN(c5ccc(F)cc5)CC4)cc3)cc21 | 15.1 | 30.9 | 468 | pA2 [6]: 7.9; Activity (Adenosine receptor A2a [7]): Dose-dependent effect; Kb (Adenosine receptor A2a [8]): 234 nM; Activity [9]: Dose-dependent effect

Second part, led by results:

Row | Ki (Adenosine receptor A2b) [nM] | Ratio (Homo sapiens) | Ki (Adenosine receptor A2a [4]) [nM] | SMILES | also measured
8 | 891 | – | – | COc1cc(OCC(=O)N2CCC(c3ccccc3)CC2)ccc1-c1cc2c([nH]1)c(=O)n(C)c(=O)n2C | Activity (Adenosine receptor A2a [3]): 3%
9 | 6.31 | 56 | 355 | Cn1c(=O)c2[nH]c(-c3ccc(OCC(=O)N4CCN(c5ccccc5Cl)CC4)cc3)cc2n(C)c1=O | –
10 | 32.4 | 219 | 7080 | COc1cc(OCC(=O)N2CCN(c3ccccc3)CC2)ccc1-c1cc2c([nH]1)c(=O)n(C)c(=O)n2C | Ki (Adenosine receptor A1): 537 nM; Activity [5]: 9%
11 | 25.7 | 26.9 | 692 | CCn1c(=O)c2[nH]c(-c3ccc(OCC(=O)N4CCN(c5ccccc5)CC4)cc3)cc2n(CC)c1=O | –
12 | 7.08 | – | – | Cn1c(=O)c2[nH]c(-c3ccc(OCC(=O)N4CCN(c5c(Cl)cncc5Cl)CC4)cc3)cc2n(C)c1=O | Activity (Adenosine receptor A2a [3]): 21%
13 | 69.2 | 3.2 | 224 | CCCn1c(=O)c2[nH]c(-c3ccc(OCC(=O)N4CCN(c5ccccc5Cl)CC4)cc3)cc2n(C)c1=O | –
